Compounds with a hit are over-represented: about 3.7% of the library has one in this group of screens.
E-sel inducer – induces E-selectin expression in human endothelial cells. P16581. AID 686992. 260,000 compounds, 0.37% hits. activation, % at 7.58 µM. HUVEC E-selectin immunofluorescence imaging; normalized: neutral wells 0, TNF-alpha wells 100;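 active = mean E-selectin-positive cell signal at least 10% of the positive control, reached in at least 60% of replicates, without over 20% cell loss; inconclusive = no rule given, readout overlaps actives, possibly toxicity-flagged; inactive = the rest, including those meeting only one limit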
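Test system: HUVEC; input: 3,000 HUVEC/well; measured by: immunofluorescence imaging; read-out: % PE-positive cells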
ERAP1 HTS inh – blocks human ERAP1 aminopeptidase activity; Q9NZ08; recombinant ERAP1, Leu-AMC fluorescence, 60 min; inhibition, % at 10.7 µM; 340,000 compounds, 0.15% hits;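 active = mean replicate inhibition of at least 30%, or all replicates individually reaching that 30% level; inactive = mean below 30% and not every replicate reaching it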;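 note: 0% = neutral control wells and 100% = L-leucinethiol positive control wells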
FGF22 binding – FGF22 (human) thermal shift binding | recombinant FGF22 thermal shift, SYPRO orange fluorescence; percent of sucrose octasulfate shift, DMSO zero | activity (Tm shift, normalised), % at 9.99 µM | 340,000 compounds, 1.5% hits;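 active = mean Tm shift, scaled 0 neutral to 100 positive control, at about 1.3% or above, every replicate too, limit read from the data; inconclusive = no clear call, values can overlap the other calls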
Target sequence (Q9HCT0 whole entry, looked up): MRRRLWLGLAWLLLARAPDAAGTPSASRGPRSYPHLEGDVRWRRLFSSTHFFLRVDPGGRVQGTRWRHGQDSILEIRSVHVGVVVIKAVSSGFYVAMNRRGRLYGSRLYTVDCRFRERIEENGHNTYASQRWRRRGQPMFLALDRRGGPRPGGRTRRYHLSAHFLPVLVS
CFTR F508del cor – CFTR F508del correction in bronchial cells | CFBE cells, YFP halide quenching; stimulated with forskolin plus potentiator P3; % fluorescence drop versus neutral controls | 350,000 compounds, 0.36% hits | activity (quench increase), % at 7.58 µM | AID 720511;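 active = mean added fluorescence quench of at least 8% versus neutral control, with both replicates also reaching 8%; inconclusive = only one of the mean or replicate conditions met; inactive = mean below 8% and not both replicates reaching 8%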;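 note: cells transiently co-express mutant CFTR-F508del with the halide-sensitive YFP; corrector assay measuring rescue of mutant channel to the surface after 24 h compound exposure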
DENV2 CPE rescue – protects cells from dengue virus 2 cytopathic effect | DENV2-infected cells, cytopathic effect rescue, plate reader | CPE inhibition, % at 9.99 µM | 350,000 compounds, 1.7% hits | AID 651640; in the data active = CPE inhibition above about 20%, passing the limit was not always enough; inconclusive = no clear call, values can overlap the other calls; tested in BHK-21 cells;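 note: 0% = median of neutral control wells and 100% = median of positive control wells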
* = called active by the depositor; ? = inconclusive; · = not tested or not shown.

SMILES	E-sel inducer	ERAP1 HTS inh	FGF22 binding	CFTR F508del cor	DENV2 CPE rescue
O=C1N=c2ccccc2=C1c1sc(NS(=O)(=O)c2ccccc2)nc1O	·	11	1	0	-3
CCCn1c(O)c(C=Nc2ccccc2)sc1=S	-2	-1	0	-3	-6
COc1ccc(S(=O)(=O)N2CCCC(C(=O)NCCN3CCOCC3)C2)cc1C (stereo not drawn)	0	2	43*	-1	1
Cc1ccc(S(=O)(=O)NNC(=O)c2ccccc2-n2cccc2)cc1	0	4	0	2	-2
CO[C@H]1CN(C)C(=O)c2cc(NC(=O)c3ccccc3)ccc2OC[C@H](C)N(C)C[C@@H]1C	0	1	0	2	-10
C[C@H]1CN([C@@H](C)CO)C(=O)c2cc(NC(=O)Nc3ccc(F)cc3)ccc2O[C@H]1CN(C)C	2	-1	0	2	-1
C[C@@H]1CN([C@H](C)CO)C(=O)c2cc(NC(=O)c3ccncc3)ccc2O[C@@H]1CN(C)S(=O)(=O)c1ccc(F)cc1	?	0	0	-2	8
CS(=O)(=O)N1CCN=C1SCc1ccc([N+](=O)[O-])cc1	·	-2	43*	1	-8
CCCCCC1(C)NC(=S)N(c2ccccc2)N1 (stereo not drawn)	·	7	44*	1	-6
Cc1cc2nnc(SCC(=O)NCc3ccco3)n2c2ccccc12	0	-3	0	9.8*	-6
CO[C@@H]1CN(C)C(=O)c2ccc(NS(=O)(=O)c3cccc(F)c3)cc2OC[C@@H](C)N(Cc2cc(F)ccc2F)C[C@@H]1C	0	-3	0	-6	-1
COCc1cc(CN2CCCC(CNC(=O)c3ccc(F)cc3)C2)ccc1OC (stereo not drawn)	·	14	0	2	-3
Cc1ccc(CNS(=O)(=O)c2ccc3c(c2)C(C)(C)C(=O)N3C)cc1	0	-1	0	-5	?
C=C(C)C(=O)Nc1cccc(C2=NOC3(C2)C[C@@H](C(N)=O)N(C(=O)/C(C)=C/C)C3)c1 (stereo partly drawn)	0	4	0	3	0
COc1ccccc1CCNC(=O)/C(=C/c1cccnc1)NC(=O)c1ccccc1	52*	-1	0	4	-5
CC(=O)N1[C@H](C(=O)NC2CCC2)[C@@H](CO)[C@@H]2Cn3c(ccc(C4=CCCC4)c3=O)[C@@H]21	0	-1	·	1	19
COC(=O)[C@@]12C[C@@H](CC(=O)NCc3cccc(C(F)(F)F)c3)C(=O)N(Cc3cccc4ccccc34)C1=CCC(C)(C)C2	1	11	23*	-1	-2
C[C@@H]1CCCCO[C@H](CN(C)S(=O)(=O)c2ccccc2)[C@H](C)CN([C@@H](C)CO)C(=O)c2cc(NC(=O)Nc3ccc(C(F)(F)F)cc3)ccc2O1	0	3	0	1	23*
O=C(c1ccc2c(c1)OCO2)N1CC[C@@H]2[C@H]1c1cc(-c3ccccc3)ccc1N[C@@H]2CO	0	-1	0	2	?
C[C@@H]1CCCCO[C@H](CN(C)C(=O)Nc2cccc3ccccc23)[C@@H](C)CN([C@H](C)CO)C(=O)c2cc(NS(=O)(=O)c3ccc(F)cc3)ccc2O1	0	-4	·	-2	-2
CCC(=O)N1[C@H](CO)[C@H](c2ccccc2)C12CN(C(=O)NC1CCCC1)C2	0	0	0	1	-7
CCC(=O)N1C[C@@H](C)[C@@H](OC)CN(C)C(=O)c2cc(NC(=O)Nc3cccc(F)c3)ccc2OC[C@@H]1C	0	1	0	-1	-3
COc1ccccc1/C=N/NC(=O)c1cc2c(ccc3ccccc32)o1	2	-2	0	1	6
Cc1noc(C)c1NC(=O)Nc1ccc2c(c1)C(=O)N([C@H](C)CO)C[C@@H](C)[C@@H](CN(C)Cc1ccc(Cl)c(Cl)c1)OCCCC[C@H](C)O2	0	-3	-1	-1	9
COc1ccc(CN(C)C[C@H]2Oc3ccc(NS(=O)(=O)c4cccs4)cc3C(=O)N([C@@H](C)CO)C[C@H]2C)cc1	-7	0	0	-1	16
SMILES	E-sel inducer	ERAP1 HTS inh	FGF22 binding	CFTR F508del cor	DENV2 CPE rescue
CCOC(=O)Cn1c(=O)oc2cc(S(=O)(=O)NC3CCCc4ccccc43)ccc21 (stereo not drawn)	0	-5	0	-1	27*
C=CCN=c1scc(-c2ccc(F)cc2)n1/N=C/c1ccccn1	1	-1	0	4	·
CCOc1ccc(N(C(C)C(=O)Nc2cccnc2)S(C)(=O)=O)cc1 (stereo not drawn)	·	-1	43*	-4	-3
Cc1cccc(NC(=O)COC(=O)c2ccccc2SCC(=O)N2CCCC2)c1	0	-8	28*	0	6
O=C(NCC[C@H]1CC[C@H](NC(=O)c2ccccc2F)[C@@H](CO)O1)c1ccc2c(c1)OCO2	0	1	0	-1	-3
C[C@@H]1CN([C@@H](C)CO)C(=O)c2cc(-c3ccncc3)cnc2O[C@H]1CN(C)Cc1ccc(F)cc1	0	-1	0	1	2
Clc1ccc(CNc2ncnc3[nH]ncc23)c(Cl)c1	1	4	43*	2	-4
COc1ccc(NC(=O)Nc2cccc3c2O[C@@H](CN(C)Cc2ccc(Cl)c(Cl)c2)[C@H](C)CN([C@@H](C)CO)C3=O)cc1	-19	·	·	1	·
NCC[C@@H]1CC[C@@H](NC(=O)C2CCCC2)[C@@H](CO)O1	0	-1	0	-2	36*
CC(Oc1ccc2c(-c3ccccc3)cc(=O)oc2c1)C(=O)NCCCN1CCOCC1 (stereo not drawn)	0	-1	0	2	4
COc1ccccc1NC(=O)Nc1nc(CC(=O)N2CCN(c3ccc(F)cc3)CC2)cs1	1	1	0	-2	40*
C[C@H](CO)N1C[C@H](C)[C@@H](CN(C)C(=O)Nc2ccccc2)Oc2c(NC(=O)Nc3cccc4ccccc34)cccc2C1=O	0	-5	0	1	0
C[C@H](CO)N1C[C@H](C)[C@@H](CN(C)C)Oc2c(NC(=O)c3cnccn3)cccc2C1=O	·	1	0	0	30*
C[C@H]1CN([C@@H](C)CO)C(=O)Cc2cc(NS(C)(=O)=O)ccc2O[C@@H]1CN(C)Cc1ccncc1	449*	1	0	1	7
c1ccc2nc(-c3nccs3)ccc2c1	3	3	44*	-2	-6
CSc1nc2c(c(=O)[nH]1)C(c1ccc(F)cc1)CC(=O)N2 (stereo not drawn)	0	-6	43*	-2	·
COc1cc(CN(C)CC2CCCN(CCc3ccccc3F)C2)cc(Cl)c1OC (stereo not drawn)	·	-1	0	-5	2
O=C(CN1CCOCC1)N1CCCCN2[C@H](CO)[C@@H](c3ccc(C#Cc4ccccc4F)cc3)[C@H]2C1	0	-2	-1	1	27*
COc1ccc(CNS(=O)(=O)c2ccc3c(c2)C(C)(C)C(=O)N3C)cc1	127*	3	0	-1	-3

High-throughput results (PubChem BioAssay)
